Measured values as given in ChEMBL document CHEMBL4052614, “Novel 3',5'-diprenylated chalcones inhibited the proliferation of cancer cells in vitro by inducing cell apoptosis and arresting cell cycle phase” (Eur J Med Chem, 2017).
Activity calls are given as the source filed them. The calls are words filed in the database; no cut-off is given here.

tested on: HEL; assay: Induction of apoptosis in HEL cells assessed as necrotic cells at 5 umol/L after 48 hrs by annexin V-FITC/propidium iodide staining based flow cytometry (reference value: 0.3 to 1%); type: functional, Homo sapiens; details: not given

How did the Activity turn out when `COc1ccc(/C=C/C(=O)c2cc(CC=C(C)C)c(OC)c(CC=C(C)C)c2O)cc1[N+](=O)[O-]` was run?
The Activity was 0.8%.

tested on: PC-3; assay: Growth inhibition of human PC3 cells at 5 umol/L after 48 hrs by MTT assay relative to control; type: functional; details: not given
In short: (§1)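 Cells kept in DMEM/10% FBS at 37 °C, 5% CO2, seeded at 4×10^3–8×10^3 cells/well, 24 h attachment, then 48 h with compound at 5 µmol/L. MTT (5 mg/mL solution) added for 4 h at 37 °C, formazan taken up in DMSO, A490 read. Percent inhibition as mean ± SD of three independent experiments. Doxorubicin as positive control.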

How did the “growth inhibition (GI)” value turn out when `COc1ccc(/C=C/C(=O)c2cc(CC=C(C)C)c(OC)c(CC=C(C)C)c2O)cc1F` was run?
The value was “inactive”.

same assay, conditions: PC-3, 48 h, read-out: GI

Which inhibition of growth at 5 µM does the source give for `COc1ccc(/C=C/C(=O)c2cc(CC=C(C)C)c(OC)c(CC=C(C)C)c2O)cc1Cl` here?
The inhibition of growth at 5 µM was 31.8%.

`COc1ccc(/C=C/C(=O)c2cc(CC=C(C)C)c(OC)c(CC=C(C)C)c2O)cc1Br` was tested. Which inhibition of growth at 5 µM did it give?
The inhibition of growth at 5 µM was 20.9%.

How did the inhibition of growth at 5 µM turn out when `COc1cccc2c1C(=O)c1c(O)c3c(c(O)c1C2=O)C[C@@](O)(C(=O)CO)C[C@@H]3O[C@H]1C[C@H](N)[C@H](O)[C@H](C)O1` [DOXORUBICIN] was run?
Its inhibition of growth at 5 µM is 89.7%.

For `COc1ccc(/C=C/C(=O)c2cc(CC=C(C)C)c(OC)c(CC=C(C)C)c2O)cc1[N+](=O)[O-]`, which inhibition of growth at 5 µM is on record?
The inhibition of growth at 5 µM was 21.2%.

tested on: HEL; assay: Induction of apoptosis in HEL cells assessed as early apoptotic cells at 10 umol/L after 48 hrs by annexin V-FITC/propidium iodide staining based flow cytometry (reference value: 4.2%); type: functional, Homo sapiens; details: not given

Which Activity does the source give for `COc1ccc(/C=C/C(=O)c2cc(CC=C(C)C)c(OC)c(CC=C(C)C)c2O)cc1[N+](=O)[O-]` here?
Its Activity is 11.6%.

tested on: HEL; assay: Induction of apoptosis in HEL cells assessed as viable cells at 10 umol/L after 48 hrs by annexin V-FITC/propidium iodide staining based flow cytometry (reference value: 94%); type: functional; details: Homo sapiens, read-out: Activity

Which viability at 10 µM does the source give for `COc1ccc(/C=C/C(=O)c2cc(CC=C(C)C)c(OC)c(CC=C(C)C)c2O)cc1[N+](=O)[O-]` here?
The viability at 10 µM was 30.6%.

tested on: HEL; assay: Induction of morphological changes in HEL cells assessed as reduction in cell number at 5 umol/L after 48 hrs by inverted fluorescence microscopic analysis; type: functional, cell-based; details: Homo sapiens
In short: (§2)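 Cells cultured in DMEM/10% FBS at 37 °C, 5% CO2. Exposed 48 h to 5 µmol/L compound alongside DMSO controls. Morphology (cell number, rounding, spacing, apoptotic bodies, spindle shape) observed under an inverted microscope with CCD camera.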

How did the Activity turn out when `COc1ccc(/C=C/C(=O)c2cc(CC=C(C)C)c(OC)c(CC=C(C)C)c2O)cc1[N+](=O)[O-]` was run?
The Activity was “Active”.

tested on: MDA-MB-231; assay: Growth inhibition of human MDA-MB-231 cells at 5 umol/L after 48 hrs by MTT assay relative to control; type: functional; details: MDA-MB-231, 48 h, read-out: GI; in short: as §1

Which inhibition of growth at 5 µM does the source give for `COc1ccc(/C=C/C(=O)c2cc(CC=C(C)C)c(OC)c(CC=C(C)C)c2O)cc1Cl` here?
The inhibition of growth at 5 µM was 26.5%.

`COc1ccc(/C=C/C(=O)c2cc(CC=C(C)C)c(OC)c(CC=C(C)C)c2O)cc1Br` was tested. Which inhibition of growth at 5 µM did it give?
The inhibition of growth at 5 µM was 30.2%.

For `COc1ccc(/C=C/C(=O)c2cc(CC=C(C)C)c(OC)c(CC=C(C)C)c2O)cc1F`, which inhibition of growth at 5 µM is on record?
The inhibition of growth at 5 µM was 12.1%.

For `COc1cccc2c1C(=O)c1c(O)c3c(c(O)c1C2=O)C[C@@](O)(C(=O)CO)C[C@@H]3O[C@H]1C[C@H](N)[C@H](O)[C@H](C)O1` [DOXORUBICIN], which inhibition of growth at 5 µM is on record?
Its inhibition of growth at 5 µM is 87.1%.

With `COc1ccc(/C=C/C(=O)c2cc(CC=C(C)C)c(OC)c(CC=C(C)C)c2O)cc1[N+](=O)[O-]` as the compound, how does the inhibition of growth at 5 µM read?
The inhibition of growth at 5 µM was 23.4%.

tested on: HEL; assay: Induction of apoptosis in HEL cells assessed as necrotic cells at 10 umol/L after 48 hrs by annexin V-FITC/propidium iodide staining based flow cytometry (reference value: 0.3%); type: functional, Homo sapiens; details: not given

`COc1ccc(/C=C/C(=O)c2cc(CC=C(C)C)c(OC)c(CC=C(C)C)c2O)cc1[N+](=O)[O-]` was tested. Which Activity did it give?
Its Activity is 10.1%.

tested on: HEL; assay: Induction of morphological changes in HEL cells assessed as formation of apoptotic bodies at 5 umol/L after 48 hrs by inverted fluorescence microscopic analysis; type: functional, cell-based; details: Homo sapiens; in short: as §2

With `COc1ccc(/C=C/C(=O)c2cc(CC=C(C)C)c(OC)c(CC=C(C)C)c2O)cc1[N+](=O)[O-]` as the compound, how does the Activity read?
The Activity was “inactive”.

tested on: HEL; assay: Induction of apoptosis in HEL cells assessed as late apoptotic cells at 5 umol/L after 48 hrs by annexin V-FITC/propidium iodide staining based flow cytometry (reference value: 1.6 to 3.3%); type: functional, Homo sapiens; details: not given

`COc1ccc(/C=C/C(=O)c2cc(CC=C(C)C)c(OC)c(CC=C(C)C)c2O)cc1[N+](=O)[O-]` was tested. Which Activity did it give?
The Activity was 3.9%.

tested on: K562; assay: Growth inhibition of human K562 cells at 5 umol/L after 48 hrs by MTT assay relative to control; type: functional; details: K562, 48 h, read-out: GI; in short: as §1

For `COc1ccc(/C=C/C(=O)c2cc(CC=C(C)C)c(OC)c(CC=C(C)C)c2O)cc1Cl`, which inhibition of growth at 5 µM is on record?
Its inhibition of growth at 5 µM is 31.9%.

With `COc1ccc(/C=C/C(=O)c2cc(CC=C(C)C)c(OC)c(CC=C(C)C)c2O)cc1Br` as the compound, how does the inhibition of growth at 5 µM read?
The inhibition of growth at 5 µM was 18.9%.

`COc1ccc(/C=C/C(=O)c2cc(CC=C(C)C)c(OC)c(CC=C(C)C)c2O)cc1F` was tested. Which inhibition of growth at 5 µM did it give?
The inhibition of growth at 5 µM was 19.3%.

With `COc1cccc2c1C(=O)c1c(O)c3c(c(O)c1C2=O)C[C@@](O)(C(=O)CO)C[C@@H]3O[C@H]1C[C@H](N)[C@H](O)[C@H](C)O1` [DOXORUBICIN] as the compound, how does the inhibition of growth at 5 µM read?
The inhibition of growth at 5 µM was 90.6%.

How did the inhibition of growth at 5 µM turn out when `COc1ccc(/C=C/C(=O)c2cc(CC=C(C)C)c(OC)c(CC=C(C)C)c2O)cc1[N+](=O)[O-]` was run?
Its inhibition of growth at 5 µM is 23%.

tested on: HEL; assay: Induction of apoptosis in HEL cells assessed as viable cells at 5 umol/L after 48 hrs by annexin V-FITC/propidium iodide staining based flow cytometry (reference value: 93.1 to 94%); type: functional; details: Homo sapiens, read-out: Activity

For `COc1ccc(/C=C/C(=O)c2cc(CC=C(C)C)c(OC)c(CC=C(C)C)c2O)cc1[N+](=O)[O-]`, which viability at 5 µM is on record?
The viability at 5 µM was 90%.

tested on: HEL; assay: Induction of apoptosis in HEL cells assessed as early apoptotic cells at 5 umol/L after 48 hrs by annexin V-FITC/propidium iodide staining based flow cytometry (reference value: 2.6 to 4.2%); type: functional, Homo sapiens; details: not given

For `COc1ccc(/C=C/C(=O)c2cc(CC=C(C)C)c(OC)c(CC=C(C)C)c2O)cc1[N+](=O)[O-]`, which Activity is on record?
Its Activity is 5.3%.

tested on: HEL; assay: Induction of apoptosis in HEL cells assessed as late apoptotic cells at 10 umol/L after 48 hrs by annexin V-FITC/propidium iodide staining based flow cytometry (reference value: 1.6%); type: functional, Homo sapiens; details: not given

For `COc1ccc(/C=C/C(=O)c2cc(CC=C(C)C)c(OC)c(CC=C(C)C)c2O)cc1[N+](=O)[O-]`, which Activity is on record?
The Activity was 47.6%.

tested on: HEL; assay: Cytotoxicity against HEL cells after 48 hrs by MTT assay; type: functional, cell-based; details: Homo sapiens
In short: (§3)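 Cells kept in DMEM/10% FBS at 37 °C, 5% CO2, seeded at 4×10^3–8×10^3 cells/well and left 24 h to adhere. Exposed 48 h to a range of concentrations. MTT (5 mg/mL solution) added for 4 h at 37 °C, formazan dissolved in DMSO, absorbance read at 490 nm. IC50 derived from concentration–inhibition relation. Doxorubicin as positive control.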

`COc1cccc2c1C(=O)c1c(O)c3c(c(O)c1C2=O)C[C@@](O)(C(=O)CO)C[C@@H]3O[C@H]1C[C@H](N)[C@H](O)[C@H](C)O1` [DOXORUBICIN] was tested. Which IC50 did it give?
Its IC50 is 2.13 µM.

What does the source list for `COc1ccc(/C=C/C(=O)c2cc(CC=C(C)C)c(OC)c(CC=C(C)C)c2O)cc1[N+](=O)[O-]`?
Activity: Dose-dependent effect; IC50: 4.35 µM

tested on: PC-3; assay: Cytotoxicity against human PC3 cells after 48 hrs by MTT assay; type: functional, cell-based; details: PC-3, 48 h; in short: as §3

With `COc1cccc2c1C(=O)c1c(O)c3c(c(O)c1C2=O)C[C@@](O)(C(=O)CO)C[C@@H]3O[C@H]1C[C@H](N)[C@H](O)[C@H](C)O1` [DOXORUBICIN] as the compound, how does the IC50 read?
Its IC50 is 2.63 µM.

tested on: K562; assay: Cytotoxicity against human K562 cells after 48 hrs by MTT assay; type: functional, cell-based; details: K562, 48 h; in short: as §3

How did the IC50 turn out when `COc1cccc2c1C(=O)c1c(O)c3c(c(O)c1C2=O)C[C@@](O)(C(=O)CO)C[C@@H]3O[C@H]1C[C@H](N)[C@H](O)[C@H](C)O1` [DOXORUBICIN] was run?
The IC50 was 2.41 µM.

tested on: HEL; assay: Growth inhibition of HEL cells at 5 umol/L after 48 hrs by MTT assay relative to control; type: functional; details: Homo sapiens; in short: as §1

With `COc1ccc(/C=C/C(=O)c2cc(CC=C(C)C)c(OC)c(CC=C(C)C)c2O)cc1Br` as the compound, how does the “growth inhibition (GI)” value read?
The value was “inactive”.

same assay, conditions: Homo sapiens, read-out: GI

`COc1ccc(/C=C/C(=O)c2cc(CC=C(C)C)c(OC)c(CC=C(C)C)c2O)cc1Cl` was tested. Which inhibition of growth at 5 µM did it give?
The inhibition of growth at 5 µM was 11.7%.

For `COc1ccc(/C=C/C(=O)c2cc(CC=C(C)C)c(OC)c(CC=C(C)C)c2O)cc1F`, which inhibition of growth at 5 µM is on record?
The inhibition of growth at 5 µM was 12.3%.

How did the inhibition of growth at 5 µM turn out when `COc1cccc2c1C(=O)c1c(O)c3c(c(O)c1C2=O)C[C@@](O)(C(=O)CO)C[C@@H]3O[C@H]1C[C@H](N)[C@H](O)[C@H](C)O1` [DOXORUBICIN] was run?
The inhibition of growth at 5 µM was 89.2%.

`COc1ccc(/C=C/C(=O)c2cc(CC=C(C)C)c(OC)c(CC=C(C)C)c2O)cc1[N+](=O)[O-]` was tested. Which inhibition of growth at 5 µM did it give?
The inhibition of growth at 5 µM was 85.4%.

tested on: HEL; assay: Cell cycle arrest in HEL cells assessed as decrease in G2 phase accumulation at 5 umol/L after 48 hrs by propidium iodide staining based flow cytometric method; type: functional; details: Homo sapiens
In short: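 Cells grown in DMEM with 10% FBS and penicillin/streptomycin at 37 °C, 5% CO2, and passaged at least 3 times after thawing. Treated 48 h at 5 µmol/L, DMSO-treated controls. Harvested by trypsin, PBS-washed, fixed in ice-cold ethanol, blocked 1 h at 4 °C in 5% BSA/PBS, RNase 1 µg/mL 30 min at 37 °C, PI 20 µg/mL final. Phase percentages read from PI histograms. Mean ± SD, three independent experiments.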

How did the Activity turn out when `COc1ccc(/C=C/C(=O)c2cc(CC=C(C)C)c(OC)c(CC=C(C)C)c2O)cc1[N+](=O)[O-]` was run?
The Activity was “Active”.
